From paper PMC7781173 (Amino Acids, 2021)

Legend:
human C5 [1] = target: T1, human C5 (Homo sapiens, UniProt P01031); experiment: Ex vivo human whole blood assay; type: cell-based; details: summary statement
How it was run: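 Fresh blood from healthy volunteers, anticoagulated with lepirudin at 50 μg/mL. Pre-treated with test compound (1 nM to 1 μM) for 30 min at 37 °C, then stimulated with E. coli O111:B4 LPS at 200 ng/mL for 24 h at 37 °C. Centrifuged at 2000×g for 10 min at 4 °C; plasma C5a quantified by commercial ELISA. Concentration–response format.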

human C5 [2] = target: T1, human C5; details: ref Hoarty et al. [2015]; Ricardo et al. [2017]; cited from earlier work
rodent C5 = details: ref Hoarty et al. [2015]; Ricardo et al. [2017]; cited from earlier work
C5b = details: prevents assembly of the MAC; ref Yee et al. [2015]; cited from earlier work
C5 = details: background statement, reference not given; cited from earlier work

T1 sequence (P01031 19-673 limits assumed): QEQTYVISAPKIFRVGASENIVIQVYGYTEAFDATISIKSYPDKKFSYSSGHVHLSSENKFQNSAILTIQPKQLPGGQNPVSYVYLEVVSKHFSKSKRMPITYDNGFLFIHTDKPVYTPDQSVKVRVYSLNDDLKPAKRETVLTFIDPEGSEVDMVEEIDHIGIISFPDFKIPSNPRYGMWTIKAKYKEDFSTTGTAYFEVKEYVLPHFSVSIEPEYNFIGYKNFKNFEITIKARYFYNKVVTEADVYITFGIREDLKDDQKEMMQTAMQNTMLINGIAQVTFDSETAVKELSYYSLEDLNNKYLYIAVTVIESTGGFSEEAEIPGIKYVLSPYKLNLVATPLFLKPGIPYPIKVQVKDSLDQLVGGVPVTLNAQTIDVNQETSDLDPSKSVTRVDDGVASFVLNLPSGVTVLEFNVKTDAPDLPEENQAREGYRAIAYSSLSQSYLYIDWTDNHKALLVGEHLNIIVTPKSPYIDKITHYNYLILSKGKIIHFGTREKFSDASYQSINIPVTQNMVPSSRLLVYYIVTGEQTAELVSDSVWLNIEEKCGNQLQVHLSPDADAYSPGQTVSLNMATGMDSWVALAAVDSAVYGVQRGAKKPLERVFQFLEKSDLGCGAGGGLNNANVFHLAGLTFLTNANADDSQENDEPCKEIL
T1 sequence (P01031 678-1676 limits assumed): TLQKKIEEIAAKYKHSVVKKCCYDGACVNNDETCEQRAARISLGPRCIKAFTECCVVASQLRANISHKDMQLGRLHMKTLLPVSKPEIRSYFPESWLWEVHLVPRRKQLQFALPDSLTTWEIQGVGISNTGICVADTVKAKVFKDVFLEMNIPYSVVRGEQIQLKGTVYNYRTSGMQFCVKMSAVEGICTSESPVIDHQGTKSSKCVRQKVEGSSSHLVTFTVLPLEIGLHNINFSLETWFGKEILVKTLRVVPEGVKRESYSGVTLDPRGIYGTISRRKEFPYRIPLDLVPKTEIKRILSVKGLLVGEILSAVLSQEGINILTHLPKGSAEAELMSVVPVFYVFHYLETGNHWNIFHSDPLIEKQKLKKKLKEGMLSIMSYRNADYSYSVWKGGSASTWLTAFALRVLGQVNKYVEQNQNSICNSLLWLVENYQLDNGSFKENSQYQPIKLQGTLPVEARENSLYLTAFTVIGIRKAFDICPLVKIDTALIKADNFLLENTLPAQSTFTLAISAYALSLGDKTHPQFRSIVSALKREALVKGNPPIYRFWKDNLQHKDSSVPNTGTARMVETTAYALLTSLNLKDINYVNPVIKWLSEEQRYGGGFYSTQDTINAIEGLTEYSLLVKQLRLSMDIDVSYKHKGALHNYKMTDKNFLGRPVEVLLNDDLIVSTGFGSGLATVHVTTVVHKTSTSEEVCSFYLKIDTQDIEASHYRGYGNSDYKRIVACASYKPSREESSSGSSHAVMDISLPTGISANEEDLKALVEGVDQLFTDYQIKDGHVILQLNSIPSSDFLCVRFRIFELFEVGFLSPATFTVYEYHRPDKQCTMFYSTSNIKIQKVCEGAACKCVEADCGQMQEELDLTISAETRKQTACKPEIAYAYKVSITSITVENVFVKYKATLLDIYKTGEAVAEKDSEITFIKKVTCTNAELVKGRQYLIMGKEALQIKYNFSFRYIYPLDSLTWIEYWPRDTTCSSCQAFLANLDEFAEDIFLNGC

## zilucoplan
Human C5 [1]
  LPS-induced C5a production from human blood: blocks LPS-induced C5a production
Human C5 [2]
  human C5 cleavage: does bind and inhibit human C5 cleavage
Rodent C5
  rodent C5 cleavage: little to no effect
C5b
  binding to C5b; C5b binding to C6: binds to C5b, thereby competitively inhibiting C5b binding to C6
C5
  C5 cleavage: inhibit C5 cleavage
